# pEC50: −log10 of the molar value. The source made the active and inactive calls. No cut-off for these calls is given here.
# Tests used:
# [1] = Antiproliferative activity against human KB/HeLa cells after 48 hrs; type: functional, cell-based
# In short: (§1)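 Cells seeded in supplier-recommended growth medium at line-adapted densities (linear signal range), grown 24 h at 37 °C/5% CO2, then exposed to compound; highest concentration 3.16 μM. After 45 h, resazurin (0.2 mg/mL in DPBS) added for 3 h; fluorescence at 590 nm read at 48 h. % efficacy vs untreated cells and cell-free blanks; EC50 by nonlinear regression from at least two independent assays.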
# [2] = system: SF-268; assay: Antiproliferative activity against human SF268 cells after 48 hrs; type: functional, cell-based; details: SF-268, 48 h; in short: as §1
# [3] = Antiproliferative activity against human RKOp27IND cells after 48 hrs; type: functional, cell-based; in short: as §1
# [4] = system: SK-OV-3; assay: Antiproliferative activity against human SKOV3 cells after 48 hrs; type: functional, cell-based; details: SK-OV-3, 48 h; in short: as §1
# [5] = system: NCI-H460; assay: Antiproliferative activity against human NCI-H460 cells after 48 hrs; type: functional, cell-based; details: NCI-H460, 48 h; in short: as §1
# [6] = Antiproliferative activity against human RKOp27 cells after 48 hrs; type: functional, cell-based; details: RKOp27, 48 h; in short: as §1
# [7] = system: DNA; assay: Binding affinity to calf thymus DNA up to 5 mM; type: nucleic-acid assay; details: Bos taurus
# In short: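 UV-vis absorbance shift assay. Stocks of up to 5 mM were made in 5% DMSO or methanol. They were diluted in pH 7 phosphate buffer (5 mM NaH2PO4, 5 mM Na2HPO4, 70 mM NaCl) to give a maximum absorbance of about 1–2. Spectra were taken from 230–600 nm with and without 2 mg/ml calf thymus DNA, and peak shifts were compared.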
# [8] = Cell cycle arrest in human KB/HeLa cells assessed as accumulation at S phase at < 6 uM after 24 hrs by flow cytometry analysis; type: functional, cell-based
# In short: (§2)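 Exponentially dividing KB/HeLa cells (ATCC CCL17) were exposed at 37 °C to a range of compound concentrations and compared with untreated controls. Cells were prepared with the CycleTEST PLUS kit. DNA content was measured by flow cytometry (FACSCalibur), and phase distribution was derived with cell cycle analysis software.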
# [9] = Cell cycle arrest in human KB/HeLa cells assessed as accumulation at S phase up to 11 uM after 24 hrs by flow cytometry analysis; type: functional, cell-based; in short: as §2
# [10] = Cell cycle arrest in human KB/HeLa cells assessed as accumulation at S phase at < 7 uM after 24 hrs by flow cytometry analysis; type: functional, cell-based; in short: as §2
# [11] = system: SK-OV-3; assay: Antiproliferative activity against human SKOV3 cells at 3.16 uM after 48 hrs; type: functional; details: SK-OV-3, 48 h
# In short: (§3)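 Cells were seeded in the supplier-recommended medium and grown 24 h at 37 °C/5% CO2 before compound addition. Resazurin (0.2 mg/mL in DPBS) was added after 45 h, and fluorescence at 590 nm was read at 48 h total. % inhibition at the highest concentration (3.16 μM) was scored against untreated cells and cell-free blanks on each plate. Data came from at least two independent assays.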
# [12] = Cell cycle arrest in human KB/HeLa cells assessed as accumulation at S phase at < 4 uM after 24 hrs by flow cytometry analysis; type: functional, cell-based; in short: as §2
# [13] = system: SF-268; assay: Antiproliferative activity against human SF268 cells at 3.16 uM after 48 hrs; type: functional; details: SF-268, 48 h; in short: as §3
# [14] = Antiproliferative activity against human RKOp27IND cells at 3.16 uM after 48 hrs; type: functional; in short: as §3
# [15] = Antiproliferative activity against human KB/HeLa cells at 3.16 uM after 48 hrs; type: functional; in short: as §3
# [16] = Antiproliferative activity against human RKOp27 cells at 3.16 uM after 48 hrs; type: functional; details: RKOp27, 48 h; in short: as §3
# [17] = system: NCI-H460; assay: Antiproliferative activity against human NCI-H460 cells at 3.16 uM after 48 hrs; type: functional; details: NCI-H460, 48 h; in short: as §3
SMILES,pEC50 [4],pEC50 [5],pEC50 [1],pEC50 [2],pEC50 [3],pEC50 [6],Activity [7],also measured
CN(C)CCn1nc2c3c(c(N(C)C)ccc31)C(=O)c1ccncc1-2,5.68,6.11,5.66,5.87,5.51,5.58,Active,–
CN(C)CCn1nc2c3c(c(NCC/C=C\CCN4CC4)ccc31)C(=O)c1ccncc1-2,5.75,6.23,6.37,5.77,5.92,6.54,–,Activity [8]: Active
CN(C)CCn1nc2c3c(c(NCCc4ccccn4)ccc31)C(=O)c1ccncc1-2,5.85,6.00,–,–,5.42,5.57,–,–
CN(C)CCn1nc2c3c(c(NCCC#CCCN4CC4)ccc31)C(=O)c1ccncc1-2,6.51,7.22,6.85,6.62,6.46,7.15,Active,Activity [9]: inactive
c1ccc2nc3ccccc3cc2c1,–,–,–,–,–,–,Active,–
CN(C)CCn1nc2c3c(c(NCC/C=C/CCN4CC4)ccc31)C(=O)c1ccncc1-2,5.49,6.16,5.91,5.52,5.56,6.14,–,Activity [10]: Active
CN(C)CCn1nc2c3c(c(NCCc4cccs4)ccc31)C(=O)c1ccncc1-2,5.49,5.83,–,–,5.32,5.51,–,–
CN(C)CCn1nc2c3c(c(NCCCCc4ccc(N(CCCl)CCCl)cc4)ccc31)C(=O)c1ccncc1-2,–,5.42,5.61,5.38,5.79,5.92,–,inhibition at 3.16 µM [11]: < 30%
O=C1c2c(O)ccc(O)c2C(=O)c2c(NCCNCCO)ccc(NCCNCCO)c21 [MITOXANTRONE],6.92,6.92,6.44,6.49,6.12,7.05,Active,–
CN(C)CCn1nc2c3c(c(NCCCCN4CC4)ccc31)C(=O)c1ccncc1-2,6.28,7.15,7.10,6.38,5.99,6.00,Active,–
CN(C)CCn1nc2c3c(c(NCCCCCCN4CC4)ccc31)C(=O)c1ccncc1-2,6.11,6.70,6.47,6.12,5.89,6.89,Active,Activity [12]: Active
CN(C)CCn1nc2c3c(c(NCCC4CCCN4C)ccc31)C(=O)c1ccncc1-2 (stereo unspecified),6.44,6.80,–,–,6.34,6.43,Active,–
CN(C)CCn1nc2c3c(c(NCCN4CC4)ccc31)C(=O)c1ccncc1-2,6.41,7.10,7.15,6.16,5.98,7.10,–,–
CN(C)CCn1nc2c3c(c(NCCc4c[nH]cn4)ccc31)C(=O)c1ccncc1-2,5.78,5.52,–,–,5.32,5.88,–,–
CN(C)CCn1nc2c3c(c(NCCc4c[nH]c5ccccc45)ccc31)C(=O)c1ccncc1-2,5.82,5.88,–,–,5.82,5.88,inactive,–
CN(C)CCn1nc2c3c(c(NCCCCCCc4ccc(N(CCCl)CCCl)cc4)ccc31)C(=O)c1ccncc1-2,–,–,–,–,–,–,–,inhibition at 3.16 µM [13]: < 30%; inhibition at 3.16 µM [14]: < 30%; inhibition at 3.16 µM [15]: < 30%; inhibition at 3.16 µM [16]: < 30%; inhibition at 3.16 µM [17]: < 30%; inhibition at 3.16 µM [11]: < 30%

# Continued, in another order:
pEC50 [4],pEC50 [5],SMILES,pEC50 [1],pEC50 [2],pEC50 [3],pEC50 [6],Activity [7],also measured
6.26,6.60,CN(C)CCn1nc2c3c(c(NCCOS(C)(=O)=O)ccc31)C(=O)c1ccncc1-2,6.82,6.41,5.74,6.77,–,–
6.14,6.39,CN(C)CCn1nc2c3c(c(NCCC#CCCOS(C)(=O)=O)ccc31)C(=O)c1ccncc1-2,6.41,6.12,6.01,6.33,–,–
5.92,6.17,CN(C)CCn1nc2c3c(c(NCCC#CCCO)ccc31)C(=O)c1ccncc1-2,5.86,5.46,5.49,5.79,Active,–
6.40,6.82,CN(C)CCn1nc2c3c(c(NCCSCCO)ccc31)C(=O)c1ccncc1-2,6.02,6.18,5.97,6.26,Active,–
5.27,5.66,CN(C)CCn1nc2c3c(c(NCC/C=C\CCOS(C)(=O)=O)ccc31)C(=O)c1ccncc1-2,6.12,5.51,5.58,6.20,–,–
5.44,6.09,CN(C)CCn1nc2c3c(c(NCCCCCCOS(C)(=O)=O)ccc31)C(=O)c1ccncc1-2,5.78,5.86,5.71,6.29,–,–
6.15,6.51,CN(C)CCSCCNc1ccc2c3c(nn2CCN(C)C)-c2cnccc2C(=O)c13,6.12,5.63,5.75,6.04,–,–
–,5.97,CN(C)CCn1nc2c3c(c(NCCCCOS(C)(=O)=O)ccc31)C(=O)c1ccncc1-2,5.50,–,–,5.93,–,inhibition at 3.16 µM [13]: < 30%; inhibition at 3.16 µM [14]: < 30%; inhibition at 3.16 µM [11]: < 30%
5.87,6.17,CSCCCNc1ccc2c3c(nn2CCN(C)C)-c2cnccc2C(=O)c13,–,–,5.32,5.53,–,–

# Reference: ChEMBL document CHEMBL2331492, “Synthesis and biological evaluation of new cytotoxic indazolo[4,3-gh]isoquinolinone derivatives” (Bioorg Med Chem Lett, 2013)
